Data: ChEMBL document CHEMBL3272327, “Hypocholesterolemic activity of 1,3-bis(substituted phenoxy)-2-propanones” (J Med Chem, 1976)

Key:
Rattus norvegicus [1] = experiment: Hypocholesterolemic activity in rat assessed as serum glycerol level at 10 mg/kg/day administered for 14 days (reference value: 100 +/- 39%); type: functional
Rattus norvegicus [2] = experiment: Effect on food intake in rat at 1 mg/kg/day measured during first week (reference value: 19.1 +/- 1.7 gms); type: ADME, organism-based; settings: in vivo
In short: (§1)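 Male rats dosed orally at 1, 5, 10 or 50 mg/kg/day in 1% CMC. Average food intake in grams per rat per week measured over a 2-week period, first and second weeks reported separately. N = 8, Student's t test against the 1% CMC control.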

Rattus norvegicus [3] = experiment: Effect on food intake in rat at 5 mg/kg/day measured during first week (reference value: 19.1 +/- 1.7 gms); type: ADME, organism-based; settings: in vivo; in short: as §1
Rattus norvegicus [4] = experiment: Effect on liver weight in rat at 5 mg/kg/day administered for 16 days measured 24 hrs after last drug dosage relative to total body weight (reference value: 4.22 +/- 0.29%); type: ADME, organism-based; settings: in vivo
Rattus norvegicus [5] = experiment: Effect on liver weight in rat at 10 mg/kg/day administered for 16 days measured 24 hrs after last drug dosage relative to total body weight (reference value: 4.22 to 4.54%); type: ADME, organism-based; settings: in vivo
Rattus norvegicus [6] = experiment: Effect on testes weight in rat at 1 mg/kg/day administered for 16 days measured 24 hrs after last drug dosage relative to total body weight (reference value: 1.08 +/- 0.08%); type: ADME, organism-based, Testis; settings: in vivo
Rattus norvegicus [7] = experiment: Effect on testes weight in rat at 10 mg/kg/day administered for 16 days measured 24 hrs after last drug dosage relative to total body weight (reference value: 1.08 to 1.10%); type: ADME, organism-based, Testis; settings: in vivo
Rattus norvegicus [8] = experiment: Hypocholesterolemic activity in rat assessed as [14C]palmitic acid level in liver at 10 mg/kg/day administered for 1 week measured after 22 hrs on day 7 by scintillation counting analysis (reference value: 8.06 +/- 1.33%); type: functional
In short: (§2)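 Male Sprague-Dawley rats on lab chow dosed orally once daily for 1 week at 10 mg/kg/day, suspended in 1% CMC, or given vehicle alone. On day 7, 5 μCi [1-14C]palmitic acid given orally. Killed after 22 hr; organs made into 10% water homogenates. Aliquots of 0.1 cc of homogenate, urine, blood or feces were digested and scintillation counted. Output is % of dose per tissue, N = 6.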

Rattus norvegicus [9] = experiment: Hypocholesterolemic activity in rat assessed as [14C]palmitic acid level in heart at 10 mg/kg/day administered for 1 week measured after 22 hrs on day 7 by scintillation counting analysis (reference value: 0.23 +/- 0.10%); type: functional; in short: as §2
Rattus norvegicus [10] = experiment: Hypocholesterolemic activity in rat assessed as [14C]palmitic acid level in brain at 10 mg/kg/day administered for 1 week measured after 22 hrs on day 7 by scintillation counting analysis (reference value: 0.07 +/- 0.04%); type: functional; in short: as §2
Rattus norvegicus [11] = experiment: Hypocholesterolemic activity in rat assessed as [14C]palmitic acid level in chyme at 10 mg/kg/day administered for 1 week measured after 22 hrs on day 7 by scintillation counting analysis (reference value: 0.41+/- 0.17%); type: functional; in short: as §2
Rattus norvegicus [12] = experiment: Hypocholesterolemic activity in rat assessed as [14C]palmitic acid level in large intestine at 10 mg/kg/day administered for 1 week measured after 22 hrs on day 7 by scintillation counting analysis (reference value: 3.46 +/- 1.25%); type: functional; in short: as §2
Rattus norvegicus [13] = experiment: Hypocholesterolemic activity in rat assessed as [14C]cholesterol level in testes at 10 mg/kg/day administered for 1 week measured after 22 hrs on day 7 by scintillation counting analysis (reference value: 0.24 +/- 0.17%); type: functional, Testis
In short: (§3)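 Male rats were dosed orally for 1 week (10 mg/kg/day) or with 1% CMC. On day 7 they received 5 μCi [4-14C]cholesterol orally and were killed after 22 hr. Organs were homogenized (10% in water); 0.1-cc aliquots of homogenate, urine, blood or feces were digested with Protosol. Samples were counted in toluene/Triton X-100 (2:1) scintillant with 0.4% PPO and 0.01% POPOP. Results are % of dose per tissue, N = 6.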

Rattus norvegicus [14] = experiment: Hypocholesterolemic activity in rat assessed as [14C]cholesterol level in stomach at 10 mg/kg/day administered for 1 week measured after 22 hrs on day 7 by scintillation counting analysis (reference value: 8.87 +/- 4.00%); type: functional; in short: as §3
Rattus norvegicus [15] = experiment: Hypocholesterolemic activity in rat assessed as [14C]cholesterol level in large intestine at 10 mg/kg/day administered for 1 week measured after 22 hrs on day 7 by scintillation counting analysis (reference value: 19.12 +/- 5.62%); type: functional; in short: as §3
Rattus norvegicus [16] = experiment: Hypocholesterolemic activity in rat assessed as [14C]cholesterol level in feces at 10 mg/kg/day administered for 1 week measured after 22 hrs on day 7 by scintillation counting analysis (reference value: 15.50 +/- 5.24%); type: functional; in short: as §3
Rattus norvegicus [17] = experiment: Hypocholesterolemic activity in Sprague-Dawley rat assessed as serum cholesterol level at 10 mg/kg/day, po administered via intubation measured on day 4 by Liebermann-Burchard reaction (reference value: 100%); type: functional
Rattus norvegicus [18] = experiment: Effect on body weight in rat at 10 mg/kg/day administered for 16 days measured on day 7 (reference value: 173 +/- 12 gms); type: ADME, organism-based; settings: in vivo, 384 h
In short: (§4)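 Male Sprague-Dawley rats with chow and water ad libitum. Compound suspended in 1% CMC-water and given orally by intubation needle at 11:00 a.m., 1, 5, 10 or 50 mg/kg/day, for 16 days. Body weight (g) recorded on days 0, 7 and 16. N = 8.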

Rattus norvegicus [19] = experiment: Effect on body weight in rat at 50 mg/kg/day administered for 16 days measured on day 7 (reference value: 173 +/- 12 gms); type: ADME, organism-based; settings: in vivo, 384 h; in short: as §4
Rattus norvegicus [20] = experiment: Hypocholesterolemic activity in Sprague-Dawley rat assessed as serum cholesterol level at 1 mg/kg/day, po administered via intubation measured on day 4 by Liebermann-Burchard reaction (reference value: 100 +/- 7%); type: functional
Rattus norvegicus [21] = experiment: Hypocholesterolemic activity in Sprague-Dawley rat assessed as serum cholesterol level at 5 mg/kg/day, po administered via intubation measured on day 10 by Liebermann-Burchard reaction (reference value: 100 +/- 7%); type: functional
Rattus norvegicus [22] = experiment: Hypocholesterolemic activity in Sprague-Dawley rat assessed as serum cholesterol level at 50 mg/kg/day, po administered via intubation measured on day 10 by Liebermann-Burchard reaction (reference value: 100 +/- 7%); type: functional
Rattus norvegicus [23] = experiment: Hypocholesterolemic activity in Sprague-Dawley rat assessed as serum cholesterol level at 1 mg/kg/day, po administered via intubation measured on day 16 by Liebermann-Burchard reaction (reference value: 100 +/- 8%); type: functional
Rattus norvegicus [24] = experiment: Hypocholesterolemic activity in rat assessed as [14C]cholesterol level in blood at 10 mg/kg/day administered for 1 week measured after 22 hrs on day 7 by scintillation counting analysis (reference value: 0.01 +/- 0.01%); type: functional; in short: as §3
Rattus norvegicus [25] = experiment: Effect on protein content in rat liver at 10 mg/kg/day administered for 16 days (reference value: 100 +/- 6%); type: ADME, organism-based; settings: in vivo, 384 h
Rattus norvegicus [26] = experiment: Increase in lipase level in rat serum at 10 mg/kg/day administered for 16 days relative to control; type: functional
In short: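 Male Sprague-Dawley rats on rodent chow and water ad libitum; compound suspended in 1% CMC-H2O, 10 mg/kg/day by oral intubation, dose set from weekly weights; controls given 1% CMC. Serum lipase measured with a commercial serum lipase kit after 16 days of dosing; value given as percent of control, N = 8; p by Student's t test.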

Molecule Cc1ccc(OCC(=O)COc2ccc(C)cc2)cc1 has an Activity (Rattus norvegicus [1]) of 24%, an Activity (Rattus norvegicus [2]) of 19.2 g and an Activity (Rattus norvegicus [3]) of 18.8 g. For the same molecule, the Activity (Rattus norvegicus [4]) was 4.31%, the Activity (Rattus norvegicus [5]) was 4.65% and the Activity (Rattus norvegicus [6]) was 1.12%. For the same molecule, the Activity (Rattus norvegicus [7]) was 1.13%, the Activity (Rattus norvegicus [8]) was 9.26% and the Activity (Rattus norvegicus [9]) was 0.26%. The Activity (Rattus norvegicus [10]) was 0.08%, the Activity (Rattus norvegicus [11]) was 2% and the Activity (Rattus norvegicus [12]) was 9.91%. The Activity (Rattus norvegicus [13]) was 0.33%, the Activity (Rattus norvegicus [14]) was 3.36% and the Activity (Rattus norvegicus [15]) was 12.84%. It also gave an Activity (Rattus norvegicus [16]) of 22.1%, an Activity (Rattus norvegicus [17]) of 77% and an Activity (Rattus norvegicus [18]) of 164 g. The Activity (Rattus norvegicus [19]) was 171 g, the Activity (Rattus norvegicus [20]) was 75% and the Activity (Rattus norvegicus [21]) was 58%. It also gave an Activity (Rattus norvegicus [22]) of 46%, an Activity (Rattus norvegicus [23]) of 46% and an Activity (Rattus norvegicus [24]) of 0.01%. The Activity (Rattus norvegicus [25]) was 102% and the “fold change (FC)” value (Rattus norvegicus [26]) was 2.
